This is a sample that favours compounds with a hit; in the whole collection about 1.8% have one here.
CHRM4 antagonist = human M4 muscarinic receptor antagonists, primary screen, CHO cells, Fluo-8 calcium fluorescence | inhibition, % at 3 µM | actives 0.73% (n = 360,000) | CHO-hM4 cells, ACh EC80 | Muscarinic acetylcholine receptor M4 (Homo sapiens), P08173;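 active = inhibition above its plate's cutoff, the mean inhibition of sample wells plus 3 SD, cut at about 27% in these data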;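 note: 0% = acetylcholine EC80 with DMSO and 100% = DMSO without agonist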
Target sequence (P08173 whole entry, looked up): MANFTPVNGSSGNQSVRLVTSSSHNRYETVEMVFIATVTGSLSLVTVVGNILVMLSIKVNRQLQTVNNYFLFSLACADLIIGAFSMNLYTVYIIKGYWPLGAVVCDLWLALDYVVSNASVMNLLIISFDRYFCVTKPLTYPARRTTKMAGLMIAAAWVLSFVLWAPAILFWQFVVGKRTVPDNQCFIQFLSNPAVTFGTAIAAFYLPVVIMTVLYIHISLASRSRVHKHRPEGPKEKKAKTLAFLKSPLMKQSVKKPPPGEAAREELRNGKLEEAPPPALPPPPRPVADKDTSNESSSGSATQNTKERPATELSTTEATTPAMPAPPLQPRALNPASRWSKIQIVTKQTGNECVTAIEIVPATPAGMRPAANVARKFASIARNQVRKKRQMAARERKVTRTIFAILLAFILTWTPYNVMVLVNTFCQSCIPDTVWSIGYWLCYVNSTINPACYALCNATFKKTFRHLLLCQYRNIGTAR
M5 ag = human M5 muscarinic receptor agonists, primary screen, CHO-K1 cells, Fluo-8 calcium fluorescence; Muscarinic acetylcholine receptor M5 (Homo sapiens), P08912; CHO-K1 hM5 cells; 0% DMSO wells, 100% maximal acetylcholine response; activation, % at 3 µM; actives 0.19% (n = 360,000); AID 624037, 2012;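 active = activation above the run's mean over test compounds plus 3 SD, cut at about 23% in these data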;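 note: signal is peak over basal fluorescence ratio across the kinetic read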
CHRM4 agonist = human M4 muscarinic receptor agonists, primary screen, CHO-K1 cells, Fluo-8 calcium fluorescence | Muscarinic acetylcholine receptor M4 (Homo sapiens), P08173 | CHO-K1 hM4/Gqi5; vehicle 0%, full acetylcholine response 100% | activation, % at 3 µM | actives 0.14% (n = 360,000);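 active = activation above the run mean over all test wells plus 3 SD, cut at about 32% in these data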;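 note: peak over basal fluorescence ratio per well then scaled between controls; 0% = DMSO wells and 100% = acetylcholine at EC100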
CHRM4 PAM = human M4 muscarinic receptor positive allosteric modulators, primary screen, CHO-K1 cells, Fluo-8 calcium fluorescence | actives 0.4% (n = 360,000) | activation, % at 3 µM | Muscarinic acetylcholine receptor M4 (Homo sapiens), P08173 | AID 624126, 2012 | CHO-K1 hM4/Gqi5, ACh EC20; 0% = ACh EC20, 100% = maximal ACh;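 active = activation above its plate's cutoff, the mean activation of sample wells plus 3 SD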
M5 PAM = human M5 muscarinic receptor positive allosteric modulators, primary screen, CHO-K1 cells, Fluo-8 calcium fluorescence | activation, % at 3 µM | actives 0.3% (n = 360,000) | CHO-K1 hM5, ACh EC20 PAM; 0% = ACh EC20, 100% = ACh EC100 | AID 624038, 2012;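 active = activation above the run cutoff, the mean activation of all test compounds plus 3 SD, cut at about 18% in these data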
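Measured by: Fluo-8 calcium fluorescence; material: human M5 receptor in CHO-K1 cells; schedule: Post-acetylcholine fluorescence recording 140 s; benchmarks: low control EC20 acetylcholine (0%), high control EC100 acetylcholine (100%); read-out: Max/basal fluorescence ratio as % of EC20–EC100 ACh window; compound: single dose, 3 µM nominal final test concentration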
M5 antag = human M5 muscarinic receptor antagonists, primary screen, CHO cells, Fluo-8 calcium fluorescence | Muscarinic acetylcholine receptor M5 (Homo sapiens), P08912 | CHO-hM5 cells, ACh EC80 | inhibition, % at 3 µM | actives 0.59% (n = 360,000);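 active = inhibition above a per-plate cutoff, the mean of that plate's test compounds plus 3 SD, cut at about 27% in these data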;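 note: 0% = acetylcholine EC80 with DMSO and 100% = DMSO without agonist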
* = called active by the depositor.

SMILES	CHRM4 antagonist	M5 ag	CHRM4 agonist	CHRM4 PAM	M5 PAM	M5 antag
COc1ccc(S(=O)(=O)N2CCC3CC2c2cc(-c4ccc5c(c4)OCO5)ccc23)cc1 (stereo unspecified)	12	2	-1	-4	1	6
S=C(NCc1ccc(Cl)cc1)Nc1ccc(Cl)cc1Cl	9	0	9	-11	-17	15
Cc1ccc(-c2nn3nnnc3c3ccccc23)cc1C	11	-2	1	39*	10	7
Cc1ccc(Nc2nc(N)nc(N)c2N=O)cc1Cl	-3	45*	11	18	-4	6
Cc1nccc(-c2sc(-c3cccs3)nc2C)n1	21	0	4	69*	10	-4
Cc1oc(-c2ccccc2Cl)nc1CS(=O)CC(=O)NCc1ccc2c(c1)OCO2 (stereo unspecified)	-10	-1	2	3	23*	-26
Cn1cnc(S(=O)(=O)Nc2ccc(C(F)(F)F)cc2)c1	-11	-2	1	4	-4	2
Cc1cc(/C=C(\C#N)C(N)=O)c(C)n1-c1ccc(N2CCOCC2)c([N+](=O)[O-])c1	7	29*	23	-1	-6	10
COc1ccc(-c2csc(NC(=O)c3ccc(S(=O)(=O)N4CCc5ccccc5C4)cc3)n2)c(OC)c1	-4	-1	1	10	1	3
CCOC(=O)c1c(C)[nH]c(C(=O)CC(=O)OC)c1C	-7	-1	2	1	-6	8
CC(=O)Nc1ccc(-n2nnnc2SCC(=O)Nc2cccc(NC(=O)c3ccco3)c2)cc1	26*	-1	2	4	3	-6
Oc1ccccc1CNc1ccc(Br)cn1	33*	1	1	-17	-20	22
Cc1ccc(NS(=O)(=O)c2c(C(=O)N3CCCCCC3)c(C)n(C)c2C)c(C)c1	-1	-1	0	-1	-5	12
Cc1cnccc1CNC(=O)C1CCC(=O)N(Cc2ccc(Cl)cc2)C1 (stereo unspecified)	2	-6	1	-3	-5	12
CCN(CC)C(CNS(=O)(=O)c1ccc(Cl)cc1)c1ccccc1 (stereo unspecified)	0	-11	0	-11	5	6
Nc1nc(-c2ccc3c(c2)OCCO3)c(CC(=O)O)s1	3	0	3	0	-4	1
CC1(C)N=C(N)N=C(N)N1c1ccc(Oc2ccc(Cl)cc2)c(Cl)c1	5	-11	0	-11	-21	33*
COc1ccc(CCNc2ncnc3[nH]ncc23)cc1OC	-15	2	7	3	-2	-2
COc1cc(/C=C/C(=O)/C=C(O)/C=C/c2ccc(O)c(OC)c2)ccc1O	32*	39*	44*	-12	-18	37*
COc1ccc(C)cc1NC(=O)C1CCN(C(=O)Cc2ccccc2)CC1	0	2	0	4	-2	14
O=[N+]([O-])c1ccc(O)c(/C=N/Nc2nn[nH]n2)c1	-5	0	4	24*	1	-3
COc1ccc(CCn2c(C3CCCCC3)nc3c(c(=O)c4ccccc4n3C)c2=O)cc1	1	10	45*	-14	-8	8
C[C@@]12C(=O)Nc3cc(F)c(F)cc3C(=O)N1[C@H]1c3ccccc3OC[C@@H]1[C@@H]2c1ccccc1	71*	-4	2	-15	-38	23
CC1=NOC(=O)/C1=C\c1ccc(-c2cccc(Cl)c2)o1	54*	-1	6	3	-5	19
CCN(CC)CCNc1nc2c(c(=O)[nH]c(=O)n2C)n1CC(O)COc1ccc(Cl)cc1Cl (stereo unspecified)	11	-6	0	-6	3	4
SMILES	CHRM4 antagonist	M5 ag	CHRM4 agonist	CHRM4 PAM	M5 PAM	M5 antag
C[C@H](CO)N1C[C@H](C)[C@@H](CN(C)S(=O)(=O)c2cccs2)Oc2ccc(NS(=O)(=O)c3cn(C)cn3)cc2C1=O	9	-2	1	-1	0	13
Cc1ccc(S(=O)(=O)N2CCOCC2)cc1C(=O)NC1CCCC1	2	0	1	-2	8	3
CN(C)c1ccc(CN2CCC(C(=O)NC(c3ccc(F)cc3)c3ccc4ccccc4n3)CC2)cc1 (stereo unspecified)	8	-2	8	-7	-18	36*
COc1ccccc1NC(=O)Cn1nnc(-c2ccccc2NS(=O)(=O)c2ccccc2)n1	7	0	15	-30	-17	34*
Cc1sc2ncnc(N3CCC(C(=O)Nc4ccc(OC(F)F)c(Cl)c4)CC3)c2c1C	-3	0	1	13	-3	11
COc1ccc(NS(=O)(=O)c2ccc(C(=O)N(C)Cc3ccc(C)o3)cc2)cc1	-3	28*	14	-4	-4	-2
C=C[C@@H]1c2cc(C)ccc2N(S(=O)(=O)c2ccc(C)cc2)[C@H](c2ccccc2)C1(C#N)C#N	0	3	0	10	19*	-19
CCOC(=O)C1CCC(CNCc2ccc(Cl)cc2)CC1 (stereo unspecified)	42*	-7	2	-14	-15	21
COc1ccc(S(=O)(=O)N2CCC(C(=O)NCC(=O)Nc3c(C)cccc3C)CC2)cc1OC	-10	0	0	25*	4	-8
C=CC[C@@H](CC(=O)N[C@@H](CO)Cc1ccccc1)C(=O)N[C@H](C)COC(=O)[C@@H](CC=C)Cc1ccc(F)cc1	5	3	2	26*	5	5
COc1ccc(NC(=O)/C(=C\c2ccc(OS(=O)(=O)c3ccc(C)cc3)cc2)NC(=O)c2ccccc2)cc1	24	2	4	-3	-7	13
CCC(C)c1ccccc1NC(=O)COc1ccc(-n2cnnn2)cc1 (stereo unspecified)	-13	1	2	20*	1	0
Cc1cccc(C)c1NC(=O)COC(=O)c1cccc2c1C(=O)c1ccccc1C2=O	5	1	3	-6	-9	1
CSC1=NSC2=NC(=O)/C(=C\c3coc4ccccc4c3=O)C(=N)N12	27*	27*	25	-17	-13	26
OC1(C#CCN2CCCC2)c2ccccc2-c2ccccc21	47*	-21	1	-56	-32	51*
COc1ccc(-n2nc([N+](=O)[O-])c(=NC3CCN(Cc4ccccc4)CC3)n2O)cc1	28*	-9	0	-18	-3	1
CCc1cccc(C)c1NC(=O)C1=C(C(=O)O)CCCC1	28*	-5	2	5	-9	19

Screens as filed in PubChem.
